PMC4481138 (Nuclear medicine and biology, 2015)
One block for each compound: values may come before it.

Tests used:
[1] = target: norepinephrine transporter (NET) (Bos taurus, UniProt P51143); format: cell-based, human; settings: read-out: IC50, competitive inhibition of [^125I]MIBG uptake; UVW-NAT cells, 2 h at 37 °C, unlabeled compound 10^−9 to 10^−3 M
Outline: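 UVW-NAT cells (NET-transfected human glioma; MEM, 10% FCS, 1 g/L geneticin) seeded at 8 × 10^4/well and held overnight at 37 °C. After cold-PBS washes, fresh medium, [125I]MIBG (3.7 kBq) and unlabeled competitor (10−9 to 10−3 M final) were added for 2 h at 37 °C. Cells were washed, lysed in 1 N NaOH and gamma-counted with supernatants and input standards. IC50 came from nonlinear regression of uptake versus concentration.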

[2] = test system: SK-N-SH human neuroblastoma cells; assay: Paired-label uptake by NET-expressing tumor cells; format: cell-based; settings: 2 h, 37 °C, absence of inhibitor, paired-label [^18F]FPOIBG / [^125I]MIBG
Outline: (§1)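 Cells were seeded at 5 × 10^5/well and held overnight at 37 °C, 5% CO2 (SK-N-SH: RPMI 1640 + FCS; SK-N-BE(2c): DMEM, 15% FCS; UVW-NAT: MEM, 10% FCS, 1 g/L geneticin), then PBS-washed into fresh medium. Tracers were co-incubated 2 h at 37 °C (~3.7 kBq radioiodinated, 18.5 kBq 18F). Parallel desipramine wells gave non-specific uptake. NaOH lysates and supernatants were dual-label gamma-counted and reported as % input dose.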

[3] = test system: UVW human glioma cells transfected to express NET (UVW-NAT); assay: Paired-label uptake by NET-expressing tumor cells; format: cell-based; settings: 2 h, 37 °C, absence of inhibitor, paired-label [^18F]FPOIBG / [^125I]MIBG
Outline: as §1

[4] = test system: SK-N-BE(2c) human neuroblastoma cells; assay: Paired-label uptake by NET-expressing tumor cells; format: cell-based; settings: SK-N-BE(2c) cells, 2 h, 37 °C, absence of inhibitor, paired-label [^18F]FPOIBG / [^125I]MIBG
Outline: as §1

[5] = Paired-label biodistribution in normal mice; format: in vivo, Balb/c mice; settings: for heart uptake after DMI pretreatment as percent of controls: experiment [^18F]FPOBBG / [^125I]MIBG; for heart uptake after DMI pretreatment: DMI 10 mg per kg i.p. 30 min before tracer
Outline: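 Balb/c mice received the radiotracer pair in 100 μL PBS via tail vein: 185 kBq radioiodinated reference plus 296 kBq 18F test compound. Groups of 5 were killed by isoflurane overdose at 1, 2 and 4 h. Organs and blood were blot-dried, weighed and dual-channel gamma counted, giving %ID/g. For blocking, DMI 10 mg per kg i.p. was given 30 min pre-tracer, with sacrifice 1 h later. Co-administered agents were compared by paired 2-tailed t-test.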

[6] = cited from earlier work
SK-N-SH cells = settings: cited from earlier work
UVW-NAT cells = settings: cited from earlier work
[7] = test system: three NET-expressing cell lines (SK-N-SH, UVW-NAT, SK-N-BE(2c)); format: cell-based, human; settings: 2 and 4 h, specific uptake (Figure 3)
Outline: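 NET-expressing human cells (SK-N-SH, SK-N-BE(2c), NET-transfected UVW glioma) were plated at 5 × 10^5 per well and cultured overnight at 37°C, 5% CO2. They were washed, given fresh medium and incubated with the radioiodine pair (about 3.7 kBq each) at 37°C for 2 and 4 h, with or without desipramine. After cold PBS washes, cells were lysed with 1 N NaOH at 37°C, 10 min twice. Dual-label gamma counting gave cell-associated fraction of total radioactivity.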

[8] = test system: PC-12 rat pheochromocytoma xenografts; settings: 8 h, single label format, PC-12 xenograft mice; cited from earlier work
[9] = i.v., 1 h, no DMI (controls), paired-label
[10] = i.v., 2 h, paired-label [^18F]FPOBBG / [^125I]MIBG
[11] = i.v., 4 h, paired-label [^18F]FPOBBG / [^125I]MIBG

Chain of norepinephrine transporter (NET) (P51143 whole entry): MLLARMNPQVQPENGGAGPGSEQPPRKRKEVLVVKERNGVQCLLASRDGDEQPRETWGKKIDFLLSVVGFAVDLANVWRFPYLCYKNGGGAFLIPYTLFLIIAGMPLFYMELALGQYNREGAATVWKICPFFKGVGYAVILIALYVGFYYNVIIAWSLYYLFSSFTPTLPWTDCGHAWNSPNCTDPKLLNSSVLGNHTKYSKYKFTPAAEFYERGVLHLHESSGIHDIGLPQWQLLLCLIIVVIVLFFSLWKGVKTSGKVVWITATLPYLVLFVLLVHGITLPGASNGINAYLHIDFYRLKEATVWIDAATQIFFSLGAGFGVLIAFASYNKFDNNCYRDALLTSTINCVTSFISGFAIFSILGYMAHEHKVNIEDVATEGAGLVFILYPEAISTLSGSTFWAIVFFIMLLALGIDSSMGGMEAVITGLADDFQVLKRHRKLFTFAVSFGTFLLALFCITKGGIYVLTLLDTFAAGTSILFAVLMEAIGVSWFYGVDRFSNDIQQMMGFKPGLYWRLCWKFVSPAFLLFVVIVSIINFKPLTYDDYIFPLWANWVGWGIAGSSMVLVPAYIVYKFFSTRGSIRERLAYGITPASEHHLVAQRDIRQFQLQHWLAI

IC50 [1]: 20 ± 0.1 µM
SMILES: N=C(N)NCc1ccc(OCCCF)c(I)c1 [FPOIBG, 4-(3-Fluoropropoxy)-3-iodobenzylguanidine]

heart uptake after DMI pretreatment as percent of controls ([5]; 1 h): 69%
heart uptake after DMI pretreatment as percent of control values ([5]; 1 h, experiment with co-injected [^18F]FPOIBG): 57%
heart uptake [5, 9]: 18.7 ± 7.7 % ID/g
heart uptake [5, 10]: 16.1 ± 1.4 % ID/g
heart uptake [5, 11]: 10.2 ± 0.9 % ID/g
SMILES: NC(N)=NCc1cccc([125I])c1 [[^125I]MIBG]
uptake (cell-associated radioactivity as percentage of input dose) [2]: 57.3 ± 8.1%
uptake (cell-associated radioactivity as percentage of input dose) [3]: 82.7 ± 8.9%
uptake (cell-associated radioactivity as percentage of input dose) [4]: 66.3 ± 3.6%
reduction of myocardial uptake by DMI pretreatment [6]: 42 ± 4%

heart uptake after DMI pretreatment as percent of controls ([5]; 1 h): 73%
heart uptake [5, 9]: 21.1 ± 5.6 % ID/g
heart uptake [5, 10]: 20.1 ± 2.4 % ID/g
heart uptake [5, 11]: 16.5 ± 2.3 % ID/g
SMILES: N=C(N)NCc1ccc(OCCC[18F])c(Br)c1 [[^18F]FPOBBG, 4-(3-[^18F]Fluoropropoxy)-3-bromobenzylguanidine]

SMILES: N=C(N)NCc1cccc([131I])c1 [[^131I]MIBG]
reduction of heart uptake by DMI ([5]; 1 h, experiment with co-injected [^125I]FPOIBG): 51%

SMILES: N=C(N)NCc1ccc([18F])c(I)c1 [[^18F]FIBG, 4-[^18F]fluoro-3-iodobenzylguanidine]
uptake in SK-N-SH cells, higher than that of co-incubated n.c.a. [^125I]MIBG (SK-N-SH cells): about 15%

IC50 [1]: 11 ± 2.9 µM
SMILES: N=C(N)NCc1ccc(OCCCF)c(Br)c1 [FPOBBG, 4-(3-Fluoropropoxy)-3-bromobenzylguanidine]

SMILES: N=C(N)NCc1cccc([131I])c1 [MIBG, meta-iodobenzylguanidine]
uptake in UVW-NAT cells compared to that in SK-N-BE(2c) (UVW-NAT cells): two-fold higher

SMILES: N=C(N)NCc1cccc(I)c1 [MIBG, meta-iodobenzylguanidine]
IC50 [1]: 1.5 ± 1.1 µM

hepatic (liver) uptake compared with co-injected radioiodinated MIBG [5]: lower liver uptake
heart uptake after DMI pretreatment ([5]; 1 h): 17.8 ± 1.8 % ID/g
thyroid uptake (indicator of deiodination) ([5]; compared with [^131I]MIBG): relatively low
heart uptake as percent of that of [^131I]MIBG ([5]; i.v., 1–4 h, paired-label): 41–61%
SMILES: N=C(N)NCc1ccc(OCCCF)c([125I])c1 [[^125I]FPOIBG, 4-(3-Fluoropropoxy)-3-[^125I]iodobenzylguanidine]
uptake as percent of [^131I]MIBG [7]: 31–53%

SMILES: NC(N)=NCc1cccc([76Br])c1 [[^76Br]MBBG, ^76Br-meta-bromobenzylguanidine]
reduction of myocardial uptake by DMI pretreatment [6]: 64 ± 3%
uptake in both tumor and heart relative to [^123I]MIBG [8]: about 4 fold

heart uptake after DMI pretreatment ([5]; 1 h): 13.2 ± 3.3 % ID/g
bone uptake relative to that of [^18F]FPOBBG ([5]; 4 h, indicator of defluorination): about 4 fold
myocardial uptake as percent of that of [^125I]MIBG ([5]; i.v., three time points (1, 2, 4 h), paired-label): 72–74%
SMILES: N=C(N)NCc1ccc(OCCC[18F])c(I)c1 [[^18F]FPOIBG, 4-(3-[^18F]Fluoropropoxy)-3-iodobenzylguanidine]
uptake (cell-associated radioactivity as percentage of input dose) [2]: 10.2 ± 1.5%
uptake (cell-associated radioactivity as percentage of input dose) [3]: 39.6 ± 13.4%
uptake (cell-associated radioactivity as percentage of input dose) [4]: 13.3 ± 2.5%
